Test results reported in the M2OR odorant receptor database.

Assays:
Settings in all cases: stereoisomer not certain
OR10H3 (Homo sapiens) = biological target: T1, OR10H3 (Homo sapiens) (UniProt O60404)
T1 sequence (whole entry): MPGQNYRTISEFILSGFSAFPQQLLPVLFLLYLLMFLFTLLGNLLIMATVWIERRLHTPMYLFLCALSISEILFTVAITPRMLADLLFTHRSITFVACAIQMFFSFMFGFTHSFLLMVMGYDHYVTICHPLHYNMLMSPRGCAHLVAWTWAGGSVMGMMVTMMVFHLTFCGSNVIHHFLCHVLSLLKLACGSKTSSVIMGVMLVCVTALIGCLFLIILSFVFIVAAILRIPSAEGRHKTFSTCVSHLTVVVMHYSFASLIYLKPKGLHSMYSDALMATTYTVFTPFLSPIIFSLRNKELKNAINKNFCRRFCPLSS
Summary of the method: (§1)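 Each entry records the cell line, G-protein, co-transfected protein and tags used. Methods varied with the source, often transient luciferase assays in mammalian cell lines. A receptor–molecule pair is called responsive (active) if the original authors judged its signal statistically different from baseline and non-responsive (inactive) otherwise.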

OR10H4 (Homo sapiens) = biological target: T2, OR10H4 (Homo sapiens) (UniProt Q8NGA5)
T2 sequence (whole entry): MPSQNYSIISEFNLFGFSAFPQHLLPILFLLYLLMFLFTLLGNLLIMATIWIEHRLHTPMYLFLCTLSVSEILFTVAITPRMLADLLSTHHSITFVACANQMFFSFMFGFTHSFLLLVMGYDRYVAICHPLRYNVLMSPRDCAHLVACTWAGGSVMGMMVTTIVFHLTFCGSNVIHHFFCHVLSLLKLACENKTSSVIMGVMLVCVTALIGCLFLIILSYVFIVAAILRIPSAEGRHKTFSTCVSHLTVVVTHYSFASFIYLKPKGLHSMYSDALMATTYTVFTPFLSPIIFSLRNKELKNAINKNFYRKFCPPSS
Summary of the method: as §1

OR10H5 (Homo sapiens) = biological target: T3, OR10H5 (Homo sapiens) (UniProt Q8NGA6)
T3 sequence (whole entry): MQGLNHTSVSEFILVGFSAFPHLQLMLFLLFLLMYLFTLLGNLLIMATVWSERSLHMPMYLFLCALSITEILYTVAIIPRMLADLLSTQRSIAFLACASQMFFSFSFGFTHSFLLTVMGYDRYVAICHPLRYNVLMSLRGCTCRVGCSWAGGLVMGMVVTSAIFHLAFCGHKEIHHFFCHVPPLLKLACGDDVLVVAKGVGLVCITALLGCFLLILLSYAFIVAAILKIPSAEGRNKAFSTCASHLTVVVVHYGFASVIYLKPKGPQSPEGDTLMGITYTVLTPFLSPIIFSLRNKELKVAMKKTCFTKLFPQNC
Summary of the method: as §1

OR10J1 (Homo sapiens) = biological target: T4, OR10J1 (Homo sapiens) (UniProt P30954)
T4 sequence (whole entry): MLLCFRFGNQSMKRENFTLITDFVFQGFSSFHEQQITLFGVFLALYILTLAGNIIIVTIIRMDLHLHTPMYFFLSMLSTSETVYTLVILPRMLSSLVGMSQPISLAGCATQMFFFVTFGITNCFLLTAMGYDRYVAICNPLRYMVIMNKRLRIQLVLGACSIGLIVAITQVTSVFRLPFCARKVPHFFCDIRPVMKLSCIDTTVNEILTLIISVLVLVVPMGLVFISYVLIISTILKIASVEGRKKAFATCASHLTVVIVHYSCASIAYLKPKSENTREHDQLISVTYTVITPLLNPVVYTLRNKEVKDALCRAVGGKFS
Summary of the method: as §1

OR10J3 (Homo sapiens) = biological target: T5, OR10J3 (Homo sapiens) (UniProt Q5JRS4)
T5 sequence (whole entry): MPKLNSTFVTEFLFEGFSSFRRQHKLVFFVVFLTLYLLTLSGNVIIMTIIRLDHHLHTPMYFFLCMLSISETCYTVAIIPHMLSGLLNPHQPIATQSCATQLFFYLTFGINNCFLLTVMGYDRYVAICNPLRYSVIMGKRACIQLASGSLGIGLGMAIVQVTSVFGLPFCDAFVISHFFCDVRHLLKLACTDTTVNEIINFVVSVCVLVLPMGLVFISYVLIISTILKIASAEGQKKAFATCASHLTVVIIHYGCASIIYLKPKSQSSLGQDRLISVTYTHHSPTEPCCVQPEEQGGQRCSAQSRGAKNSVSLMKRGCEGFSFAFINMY
Summary of the method: as §1

OR10J5 (Homo sapiens) = biological target: T6, OR10J5 (Homo sapiens) (UniProt Q8NHC4)
T6 sequence (whole entry): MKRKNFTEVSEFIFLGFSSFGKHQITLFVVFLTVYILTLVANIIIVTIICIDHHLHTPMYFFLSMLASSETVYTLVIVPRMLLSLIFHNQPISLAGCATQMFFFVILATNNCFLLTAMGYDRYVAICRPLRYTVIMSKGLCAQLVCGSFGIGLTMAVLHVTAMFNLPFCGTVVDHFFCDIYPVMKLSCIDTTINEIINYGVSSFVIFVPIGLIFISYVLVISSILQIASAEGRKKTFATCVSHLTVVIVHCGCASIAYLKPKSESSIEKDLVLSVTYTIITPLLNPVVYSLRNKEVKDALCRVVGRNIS
Summary of the method: as §1

OR10K1 (Homo sapiens) = biological target: T7, OR10K1 (Homo sapiens) (UniProt Q8NGX5)
T7 sequence (whole entry): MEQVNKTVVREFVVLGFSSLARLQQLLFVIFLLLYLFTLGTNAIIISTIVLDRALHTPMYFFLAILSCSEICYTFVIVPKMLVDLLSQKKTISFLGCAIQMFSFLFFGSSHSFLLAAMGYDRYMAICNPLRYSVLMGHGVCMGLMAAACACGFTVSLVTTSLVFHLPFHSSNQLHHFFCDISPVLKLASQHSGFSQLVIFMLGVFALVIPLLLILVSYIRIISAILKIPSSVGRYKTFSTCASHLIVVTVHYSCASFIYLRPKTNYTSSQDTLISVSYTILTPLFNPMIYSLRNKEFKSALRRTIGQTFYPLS
Summary of the method: as §1

OR10P1 (Homo sapiens) = biological target: T8, OR10P1 (Homo sapiens) (UniProt Q8NGE3)
T8 sequence (whole entry): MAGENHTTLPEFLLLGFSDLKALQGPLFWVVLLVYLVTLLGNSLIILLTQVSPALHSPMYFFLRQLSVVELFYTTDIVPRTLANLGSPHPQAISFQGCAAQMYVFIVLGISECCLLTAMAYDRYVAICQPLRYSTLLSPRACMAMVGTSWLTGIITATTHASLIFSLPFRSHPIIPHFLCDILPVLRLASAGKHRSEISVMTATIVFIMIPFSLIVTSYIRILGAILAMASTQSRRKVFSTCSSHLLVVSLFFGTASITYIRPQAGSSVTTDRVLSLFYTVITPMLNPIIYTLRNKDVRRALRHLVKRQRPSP
Summary of the method: as §1

OR10Q1 (Homo sapiens) = biological target: T9, OR10Q1 (Homo sapiens) (UniProt Q8NGQ4)
T9 sequence (whole entry): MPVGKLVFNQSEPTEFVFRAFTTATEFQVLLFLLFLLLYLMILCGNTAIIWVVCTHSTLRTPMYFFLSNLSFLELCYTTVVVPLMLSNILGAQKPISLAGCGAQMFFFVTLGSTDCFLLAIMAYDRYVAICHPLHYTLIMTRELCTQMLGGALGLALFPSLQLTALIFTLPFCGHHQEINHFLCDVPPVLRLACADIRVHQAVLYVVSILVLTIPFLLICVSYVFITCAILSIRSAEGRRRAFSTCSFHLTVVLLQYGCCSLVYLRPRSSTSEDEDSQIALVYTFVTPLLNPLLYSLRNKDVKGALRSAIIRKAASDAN
Summary of the method: as §1

Measured: odorant receptor agonist call

CCCC(S)CCOC(C)=O (centres undefined)
inactive: all assays above
